Converted amounts (≈) assume the structure as drawn. Where a SMILES comes first, the peptide text is derived from it. [ ]: non-standard residue; d: D form. Dap = NC[C@H](N)C(=O)O
Assays:
Acinetobacter baumannii [1] = experiment: Ratio of MIC for Acinetobacter baumannii 649 measured in presence of 25% human serum to MIC for Acinetobacter baumannii 649 in absence of 25% human serum; format: functional
Method in brief: (§1)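 Blood strain 649 was tested by MH broth microdilution with and without 25% (v/v) human serum added to the medium. The test used a final inoculum of 5 × 10^5 cfu/mL and incubation at 37 °C. The ratio is the MIC in serum over the MIC in MH alone.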

Acinetobacter baumannii [2] = experiment: Antibacterial activity against Acinetobacter baumannii isolate 1035794 measured after 24 hrs by microtiter dilution method; format: functional; settings: isolate 1035794, 24 h
Method in brief: (§2)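 Broth microdilution in Mueller-Hinton (MH) medium. […] Plates were incubated 24 h at 37 °C. MIC was the lowest peptide concentration that inhibited growth, based on three sets of replicates.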

Acinetobacter baumannii [3] = experiment: Antibacterial activity against polymyxin B/colistin-resistant Acinetobacter baumannii M89955 measured after 24 hrs by microtiter dilution method; format: functional; settings: M89955, 24 h; method in brief: as §2
[4] = Therapeutic index, ratio of HC50 for human RBC to MIC for polymyxin B/colistin-resistant Acinetobacter baumannii M89949; format: toxicity; settings: human red blood cells, read-out: TI
Method in brief: (§3)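 T.I. = HC50/MIC. For HC50, peptide (quantified by amino acid analysis) was two-fold serially diluted over 12 concentrations up to 1000 μg/mL. It was incubated with 1% fresh human erythrocytes in PBS, pH 7.4, for 18 h at 37 °C. After 800g centrifugation, hemoglobin was read at 570 nm against water (100%) and no-peptide (0%) controls. HC50 came from a lysis-versus-concentration plot, average of 3 replicates.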

Acinetobacter baumannii [5] = experiment: Antibacterial activity against Acinetobacter baumannii isolate 1010245 measured after 24 hrs by microtiter dilution method; format: functional; settings: isolate 1010245, 24 h; method in brief: as §2
Acinetobacter baumannii [6] = experiment: Antibacterial activity against Acinetobacter baumannii isolate 9383370 measured after 24 hrs by microtiter dilution method; format: functional; settings: isolate 9383370, 24 h; method in brief: as §2
Acinetobacter baumannii [7] = experiment: Antibacterial activity against polymyxin B/colistin-resistant Acinetobacter baumannii M89963 measured after 24 hrs by microtiter dilution method; format: functional; settings: M89963, 24 h; method in brief: as §2
Acinetobacter baumannii [8] = experiment: Antibacterial activity against Acinetobacter baumannii isolate 952654 measured after 24 hrs by microtiter dilution method; format: functional; settings: isolate 952654, 24 h; method in brief: as §2
Acinetobacter baumannii [9] = experiment: Antibacterial activity against Acinetobacter baumannii isolate 1021371 measured after 24 hrs by microtiter dilution method; format: functional; settings: isolate 1021371, 24 h; method in brief: as §2
Acinetobacter baumannii [10] = experiment: Antibacterial activity against Acinetobacter baumannii isolate 961997 measured after 24 hrs by microtiter dilution method; format: functional; settings: isolate 961997, 24 h; method in brief: as §2
[11] = Therapeutic index, ratio of HC50 for human RBC to MIC for polymyxin B/colistin-resistant Acinetobacter baumannii M89941; format: toxicity; settings: human red blood cells, read-out: TI; method in brief: as §3
Acinetobacter baumannii [12] = experiment: Antibacterial activity against polymyxin B/colistin-resistant Acinetobacter baumannii M89952 measured after 24 hrs by microtiter dilution method; format: functional; settings: M89952, 24 h; method in brief: as §2
Acinetobacter baumannii [13] = experiment: Antibacterial activity against polymyxin B/colistin-resistant Acinetobacter baumannii M89951 measured after 24 hrs by microtiter dilution method; format: functional; settings: M89951, 24 h; method in brief: as §2
[14] = Therapeutic index, ratio of HC50 for human RBC to MIC for polymyxin B/colistin-resistant Acinetobacter baumannii M89952; format: toxicity; settings: human red blood cells, read-out: TI; method in brief: as §3
Acinetobacter baumannii [15] = experiment: Antibacterial activity against Acinetobacter baumannii isolate 1002956 measured after 24 hrs by microtiter dilution method; format: functional; settings: isolate 1002956, 24 h; method in brief: as §2
Acinetobacter baumannii [16] = experiment: Antibacterial activity against Acinetobacter baumannii 649 measured after 24 hrs in presence of 25% human serum by microtiter dilution method; format: functional; settings: Acinetobacter baumannii, 649, 24 h; method in brief: as §1
[17] = Therapeutic index, ratio of HC50 for human RBC to MIC for polymyxin B/colistin-resistant Acinetobacter baumannii M89963; format: toxicity; settings: human red blood cells, read-out: TI; method in brief: as §3
Acinetobacter baumannii [18] = experiment: Antibacterial activity against Acinetobacter baumannii isolate 963618 measured after 24 hrs by microtiter dilution method; format: functional; settings: isolate 963618, 24 h; method in brief: as §2
Acinetobacter baumannii [19] = experiment: Antibacterial activity against Acinetobacter baumannii 649 measured after 24 hrs by microtiter dilution method; format: functional; settings: Acinetobacter baumannii, 649, 24 h; method in brief: as §2
Acinetobacter baumannii [20] = experiment: Antibacterial activity against Acinetobacter baumannii isolate 977751 measured after 24 hrs by microtiter dilution method; format: functional; settings: isolate 977751, 24 h; method in brief: as §2
[21] = Therapeutic index, ratio of HC50 for human RBC to MIC for polymyxin B/colistin-resistant Acinetobacter baumannii M89953; format: toxicity; settings: human red blood cells, read-out: TI; method in brief: as §3
Acinetobacter baumannii [22] = experiment: Antibacterial activity against Acinetobacter baumannii isolate 965463 measured after 24 hrs by microtiter dilution method; format: functional; settings: isolate 965463, 24 h; method in brief: as §2
Acinetobacter baumannii [23] = experiment: Antibacterial activity against Acinetobacter baumannii isolate 963659 measured after 24 hrs by microtiter dilution method; format: functional; settings: isolate 963659, 24 h; method in brief: as §2
Acinetobacter baumannii [24] = experiment: Antibacterial activity against polymyxin B/colistin-resistant Acinetobacter baumannii M89941 measured after 24 hrs by microtiter dilution method; format: functional; settings: M89941, 24 h; method in brief: as §2
Acinetobacter baumannii [25] = experiment: Antibacterial activity against Acinetobacter baumannii isolate 1001611 measured after 24 hrs by microtiter dilution method; format: functional; settings: isolate 1001611, 24 h; method in brief: as §2
Acinetobacter baumannii [26] = experiment: Antibacterial activity against Acinetobacter baumannii isolate 1007660 measured after 24 hrs by microtiter dilution method; format: functional; settings: isolate 1007660, 24 h; method in brief: as §2
Acinetobacter baumannii [27] = experiment: Antibacterial activity against Acinetobacter baumannii isolate 1018887 measured after 24 hrs by microtiter dilution method; format: functional; settings: isolate 1018887, 24 h; method in brief: as §2
Acinetobacter baumannii [28] = experiment: Antibacterial activity against polymyxin B/colistin-resistant Acinetobacter baumannii M89953 measured after 24 hrs by microtiter dilution method; format: functional; settings: M89953, 24 h; method in brief: as §2
Acinetobacter baumannii [29] = experiment: Antibacterial activity against Acinetobacter baumannii isolate 1017395 measured after 24 hrs by microtiter dilution method; format: functional; settings: isolate 1017395, 24 h; method in brief: as §2
Acinetobacter baumannii [30] = experiment: Antibacterial activity against polymyxin B/colistin-resistant Acinetobacter baumannii M89949 measured after 24 hrs by microtiter dilution method; format: functional; settings: M89949, 24 h; method in brief: as §2
Acinetobacter baumannii [31] = experiment: Antibacterial activity against Acinetobacter baumannii isolate 964304 measured after 24 hrs by microtiter dilution method; format: functional; settings: isolate 964304, 24 h; method in brief: as §2
Acinetobacter baumannii [32] = experiment: Antibacterial activity against Acinetobacter baumannii isolate 981650 measured after 24 hrs by microtiter dilution method; format: functional; settings: isolate 981650, 24 h; method in brief: as §2
[33] = Hemolytic activity against human RBC measured after 18 hrs by spectrophotometric method; format: ADME, cell-based, Erythrocyte; settings: human red blood cells (erythrocytes)
Method in brief: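 Peptide (amount by amino acid analysis), two-fold serial dilutions at 12 concentrations up to 1000 μg/mL, with 1% human erythrocytes in PBS pH 7.4, 37 °C, 18 h. Unlysed cells removed by centrifugation (800g); hemoglobin read at 570 nm. Water-lysed cells = 100%, no-peptide cells = 0%. HC50 from plot of % lysis vs concentration (μM), average of 3 replicates.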

Acinetobacter baumannii [34] = experiment: Antibacterial activity against Acinetobacter baumannii isolate 1010282 measured after 24 hrs by microtiter dilution method; format: functional; settings: isolate 1010282, 24 h; method in brief: as §2
[35] = Therapeutic index, ratio of HC50 for human RBC to MIC for polymyxin B/colistin-resistant Acinetobacter baumannii M89955; format: toxicity; settings: human red blood cells, read-out: TI; method in brief: as §3
Acinetobacter baumannii [36] = experiment: Antibacterial activity against Acinetobacter baumannii isolate 1035166 measured after 24 hrs by microtiter dilution method; format: functional; settings: isolate 1035166, 24 h; method in brief: as §2
[37] = Therapeutic index, ratio of HC50 for human RBC to MIC for polymyxin B/colistin-resistant Acinetobacter baumannii M89951; format: toxicity; settings: human red blood cells, read-out: TI; method in brief: as §3
Acinetobacter baumannii [38] = experiment: Antibacterial activity against Acinetobacter baumannii isolate 968886 measured after 24 hrs by microtiter dilution method; format: functional; settings: isolate 968886, 24 h; method in brief: as §2

## CC(=O)N[C@H](CCCCN)C(=O)N[C@H](CC(C)C)C(=O)N[C@@H](CN)C(=O)N[C@H](CO)C(=O)N[C@H](CC(C)C)C(=O)N[C@H](CC(C)C)C(=O)N[C@@H](CN)C(=O)N[C@@H](C(=O)N[C@H](CC(C)C)C(=O)N[C@H](CO)C(=O)N[C@@H](CN)C(=O)N[C@H](C)C(=O)N[C@H](C)C(=O)N[C@H](C)C(=O)N[C@H](C)C(=O)N[C@H](C)C(=O)N[C@H](CC(C)C)C(=O)N[C@@H](CN)C(=O)N[C@@H](C(=O)N[C@H](CC(C)C)C(=O)N[C@H](CC(C)C)C(=O)N[C@@H](CN)C(=O)N[C@H](C)C(=O)N[C@H](CC(C)C)C(=O)N[C@H](CO)C(=O)N[C@@H](CN)C(N)=O)[C@H](C)O)[C@H](C)O (Ac-[dK][dL][Dap][dS][dL][dL][Dap][dT][dL][dS][Dap][dA][dA][dA][dA][dA][dL][Dap][dT][dL][dL][Dap][dA][dL][dS][Dap]-NH2)
Acinetobacter baumannii [1]
  Ratio: 4 - 16
Acinetobacter baumannii [2]
  MIC: 1.6 µM (≈ 4 µg/mL)
Acinetobacter baumannii [3]
  MIC: 1.6 µM (≈ 4 µg/mL)
[4]
  selectivity ratio: 2.2
Acinetobacter baumannii [5]
  MIC: 0.8 µM (≈ 2 µg/mL)
Acinetobacter baumannii [6]
  MIC: 1.6 µM (≈ 4 µg/mL)
Acinetobacter baumannii [7]
  MIC: 1.6 µM (≈ 4 µg/mL)
Acinetobacter baumannii [8]
  MIC: 6.4 µM (≈ 16 µg/mL)
Acinetobacter baumannii [9]
  MIC: 0.8 µM (≈ 2 µg/mL)
Acinetobacter baumannii [10]
  MIC: 3.2 µM (≈ 8 µg/mL)
[11]
  selectivity ratio: 2.2
Acinetobacter baumannii [12]
  MIC: 1.6 µM (≈ 4 µg/mL)
Acinetobacter baumannii [13]
  MIC: 0.8 µM (≈ 2 µg/mL)
[14]
  selectivity ratio: 2.2
Acinetobacter baumannii [15]
  MIC: 1.6 µM (≈ 4 µg/mL)
Acinetobacter baumannii [16]
  MIC: 12.5 µM
[17]
  selectivity ratio: 2.2
Acinetobacter baumannii [18]
  MIC: 1.6 µM (≈ 4 µg/mL)
Acinetobacter baumannii [19]
  MIC: 0.8 µM (≈ 2 µg/mL)
Acinetobacter baumannii [20]
  MIC: 0.8 µM (≈ 2 µg/mL)
[21]
  selectivity ratio: 2.2
Acinetobacter baumannii [22]
  MIC: 3.2 µM (≈ 8 µg/mL)
Acinetobacter baumannii [23]
  MIC: 3.2 µM (≈ 8 µg/mL)
Acinetobacter baumannii [24]
  MIC: 1.6 µM (≈ 4 µg/mL)
Acinetobacter baumannii [25]
  MIC: 1.6 µM (≈ 4 µg/mL)
Acinetobacter baumannii [26]
  MIC: 3.2 µM (≈ 8 µg/mL)
Acinetobacter baumannii [27]
  MIC: 3.2 µM (≈ 8 µg/mL)
Acinetobacter baumannii [28]
  MIC: 1.6 µM (≈ 4 µg/mL)
Acinetobacter baumannii [29]
  MIC: 3.2 µM (≈ 8 µg/mL)
Acinetobacter baumannii [30]
  MIC: 0.8 µM (≈ 2 µg/mL)
Acinetobacter baumannii [31]
  MIC: 3.2 µM (≈ 8 µg/mL)
Acinetobacter baumannii [32]
  MIC: 1.6 µM (≈ 4 µg/mL)
[33]
  HC50 at 18 h: 2900 nM
Acinetobacter baumannii [34]
  MIC: 1.6 µM (≈ 4 µg/mL)
[35]
  selectivity ratio: 2.2
Acinetobacter baumannii [36]
  MIC: 3.2 µM (≈ 8 µg/mL)
[37]
  selectivity ratio: 2.2
Acinetobacter baumannii [38]
  MIC: 1.6 µM (≈ 4 µg/mL)

Reference: ChEMBL document CHEMBL4339192, “De Novo Designed Amphipathic α-Helical Antimicrobial Peptides Incorporating Dab and Dap Residues on the Polar Face To Treat the Gram-Negative Pathogen, Acinetobacter baumannii” (J Med Chem, 2019)
